Test results: ChEMBL document CHEMBL4811275, “Iodinated 1,2-diacylhydrazines, benzohydrazide-hydrazones and their analogues as dual antimicrobial and cytotoxic agents” (Bioorg Med Chem, 2021)
Converted amounts (≈) assume the structure as drawn.

Assays:
[1] = test system: Staphylococcus aureus; assay: Antibacterial activity against Staphylococcus aureus ATCC 29213 assessed as reduction in bacterial growth incubated for 24 hrs by broth microdilution method; format: functional
How it was run: (§1)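 Cation-adjusted Mueller-Hinton broth microdilution per EUCAST, modified; compounds from DMSO stocks, final DMSO ≤1% v/v; scale starting from 0.49 µM. Static incubation at 35 ± 2 °C, dark, humidified, read at 24 and 48 h. MIC = lowest concentration with no visible growth by eye; duplicates, parallel readings within one dilution step; growth and medium/DMSO controls included.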

[2] = test system: Staphylococcus aureus; assay: Antibacterial activity against Staphylococcus aureus ATCC 29213 assessed as reduction in bacterial growth incubated for 48 hrs by broth microdilution method; format: functional; how it was run: as §1
[3] = test system: Staphylococcus aureus; assay: Antibacterial activity against methicillin-resistant Staphylococcus aureus ATCC 43300 assessed as reduction in bacterial growth incubated for 24 hrs by broth microdilution method; format: functional
How it was run: (§2)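 EUCAST-based broth microdilution in cation-adjusted Mueller-Hinton broth. DMSO stocks, final DMSO ≤1% v/v, concentration scale starting from 0.49 µM. Static incubation at 35 ± 2 °C, dark and humidified. Run in duplicate, accepted only if parallel MICs differ by at most one dilution step. MIC is the lowest concentration with no visible growth by naked eye.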

[4] = test system: Staphylococcus aureus; assay: Antibacterial activity against methicillin-resistant Staphylococcus aureus ATCC 43300 assessed as reduction in bacterial growth incubated for 48 hrs by broth microdilution method; format: functional; how it was run: as §2
[5] = test system: Staphylococcus epidermidis; assay: Antibacterial activity against Staphylococcus epidermidis ATCC 12228 assessed as reduction in bacterial growth incubated for 24 hrs by broth microdilution method; format: functional; how it was run: as §1
[6] = test system: Staphylococcus epidermidis; assay: Antibacterial activity against Staphylococcus epidermidis ATCC 12228 assessed as reduction in bacterial growth incubated for 48 hrs by broth microdilution method; format: functional; how it was run: as §1
[7] = test system: Enterococcus faecalis; assay: Antibacterial activity against Enterococcus faecalis ATCC 29212 assessed as reduction in bacterial growth incubated for 24 hrs by broth microdilution method; format: functional; how it was run: as §1
[8] = test system: Enterococcus faecalis; assay: Antibacterial activity against Enterococcus faecalis ATCC 29212 assessed as reduction in bacterial growth incubated for 48 hrs by broth microdilution method; format: functional; how it was run: as §1
[9] = test system: Escherichia coli; assay: Antibacterial activity against Escherichia coli ATCC 25922 assessed as reduction in bacterial growth incubated for 24 hrs by broth microdilution method; format: functional; how it was run: as §1
[10] = test system: Escherichia coli; assay: Antibacterial activity against Escherichia coli ATCC 25922 assessed as reduction in bacterial growth incubated for 48 hrs by broth microdilution method; format: functional; how it was run: as §1
[11] = test system: HepG2; assay: Cytotoxicity against human HepG2 cells assessed as reduction in cell viability incubated for 24 hrs by cell-titer 96 aqueous one solution cell proliferation assay; format: functional, cell-based; settings: HepG2, 24 h
[12] = test system: HK-2; assay: Cytotoxicity against human HK-2 cells assessed as reduction in cell viability incubated for 24 hrs by cell-titer 96 aqueous one solution cell proliferation assay; format: cell-based; settings: HK-2, 24 h

Structure (SMILES)	MIC [1] [µM]	MIC [2] [µM]	MIC [3] [µM]	MIC [4] [µM]	MIC [5] [µM]	MIC [6] [µM]	MIC [7] [µM]	MIC [8] [µM]	MIC [9] [µM]	MIC [10] [µM]	IC50 [11] [µM]	IC50 [12] [µM]
O=C(N/N=C/c1cc(I)c(O)c(I)c1)c1ccc(Br)cc1	> 500	> 500	> 500	> 500	> 500	> 500	> 500	> 500	> 500	> 500	> 50	
O=C(NNC(=O)c1cc(I)cc(I)c1O)c1ccc(Cl)cc1	62.5 (≈ 33.9 µg/mL)	62.5 (≈ 33.9 µg/mL)	62.5 (≈ 33.9 µg/mL)	62.5 (≈ 33.9 µg/mL)	31.2 (≈ 17 µg/mL)	62.5 (≈ 33.9 µg/mL)	125 (≈ 67.8 µg/mL)	125 (≈ 67.8 µg/mL)	> 500	> 500	48.6	
Cc1ccc(C(=O)N/N=C/c2cc(I)c(O)c(I)c2)cc1	250 (≈ 127 µg/mL)	500 (≈ 253 µg/mL)	> 500	> 500	> 500	> 500	> 500	> 500	> 500	> 500	> 100	
O=C(NNC(=O)c1cc(I)cc(I)c1O)c1ccc(Br)cc1											62.8	
COc1ccc(C(=O)NNC(=O)c2cc(I)cc(I)c2O)cc1	500 (≈ 269 µg/mL)	> 500	500 (≈ 269 µg/mL)	> 500	500 (≈ 269 µg/mL)	> 500	500 (≈ 269 µg/mL)	> 500	> 500	> 500	132	
CC(C)(C)c1ccc(C(=O)NNC(=O)c2cc(I)cc(I)c2O)cc1	> 500	> 500	> 500	> 500	> 500	> 500	> 500	> 500	> 500	> 500	87.3	
O=C(N/N=C/c1cc(I)cc(I)c1O)c1ccc(Br)cc1	62.5 (≈ 35.7 µg/mL)	62.5 (≈ 35.7 µg/mL)	62.5 (≈ 35.7 µg/mL)	125 (≈ 71.4 µg/mL)	62.5 (≈ 35.7 µg/mL)	125 (≈ 71.4 µg/mL)	250 (≈ 143 µg/mL)	250 (≈ 143 µg/mL)	> 250	> 250	22.3	
O=C(N/N=C/c1cc(I)cc(I)c1O)c1ccccc1	62.5 (≈ 30.8 µg/mL)	125 (≈ 61.5 µg/mL)	62.5 (≈ 30.8 µg/mL)	125 (≈ 61.5 µg/mL)	62.5 (≈ 30.8 µg/mL)	125 (≈ 61.5 µg/mL)	250 (≈ 123 µg/mL)	500 (≈ 246 µg/mL)	> 500	> 500	> 50	
O=C(NNC(=O)c1cc(I)cc(I)c1O)c1ccc(I)cc1	250 (≈ 158 µg/mL)	250 (≈ 158 µg/mL)	125 (≈ 79.2 µg/mL)	250 (≈ 158 µg/mL)	62.5 (≈ 39.6 µg/mL)	125 (≈ 79.2 µg/mL)	125 (≈ 79.2 µg/mL)	250 (≈ 158 µg/mL)	> 250	> 250	25.1	> 100
COc1ccc(C(=O)N/N=C/c2cc(I)c(O)c(I)c2)cc1	500 (≈ 261 µg/mL)	500 (≈ 261 µg/mL)	> 500	> 500	> 500	> 500	> 500	> 500	> 500	> 500	> 100	
O=C(N/N=C/c1cc(I)c(O)c(I)c1)c1ccc(O)cc1	500 (≈ 254 µg/mL)	500 (≈ 254 µg/mL)	> 500	> 500	> 500	> 500	> 500	> 500	> 500	> 500	110	
CC(C)(C)c1ccc(C(=O)N/N=C/c2cc(I)cc(I)c2O)cc1	> 500	> 500	> 500	> 500	> 500	> 500	> 500	> 500	> 500	> 500	41.6	
O=C(N/N=C/c1cc(I)c(O)c(I)c1)c1ccc(F)cc1	125 (≈ 63.8 µg/mL)	500 (≈ 255 µg/mL)	500 (≈ 255 µg/mL)	> 500	> 500	> 500	> 500	> 500	> 500	> 500	117	
O=C(N/N=C/c1cc(I)c(O)c(I)c1)c1ccc(I)cc1	> 250	> 250	> 250	> 250	> 250	> 250	> 250	> 250	> 250	> 250	> 50	
